For twelve molecules, MIC results are on record in ChEMBL document CHEMBL1806376, “Synthesis and biological properties of macrolactam analogs of the natural product macrolide (-)-A26771B” (2011).

Type in all cases: functional
Assay [1] deals with Escherichia coli. The experiment in a line: Antibacterial activity against Escherichia coli ATCC 25922 by broth microdilution method. Put shortly:
(§1)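 MIC values determined by broth microdilution following the CLSI method.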

Assay [2] concerns Enterococcus faecalis. The assay can be described thus: Antibacterial activity against Enterococcus faecalis ATCC 29212 by broth microdilution method. In a few lines:
as §1

The test system of assay [3] is Enterococcus faecium. The assay can be described thus: Antibacterial activity against Enterococcus faecium 1 by broth microdilution method. Put shortly: as §1
Assay [4] concerns Haemophilus influenzae. The experiment in a line: Antibacterial activity against Haemophilus influenzae ATCC 31517 by broth microdilution method. The settings on record: Haemophilus influenzae, ATCC 31517; read-out: MIC. Put shortly: as §1
Assay [5] deals with Haemophilus influenzae. The assay can be described thus: Antibacterial activity against efflux knock-out Haemophilus influenzae LS2 by broth microdilution method. The settings on record: Haemophilus influenzae, LS2; read-out: MIC. Put shortly: as §1
For assay [6], the system named is Pseudomonas aeruginosa. The experiment in a line: Antibacterial activity against Pseudomonas aeruginosa ATCC 27853 by broth dilution method. Put shortly: as §1
For assay [7], the system named is Staphylococcus aureus. The assay can be described thus: Antibacterial activity against Staphylococcus aureus ATCC 13709 by broth microdilution method. The settings on record: Staphylococcus aureus, ATCC 13709; read-out: MIC. Put shortly:
as §1

In assay [8] the test system is Staphylococcus aureus. The assay can be described thus: Antibacterial activity against methicillin-resistant Staphylococcus aureus Sa2 by broth microdilution method. The settings on record: Staphylococcus aureus, Sa2; read-out: MIC. Put shortly: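 Broth microdilution run according to the CLSI method.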
In assay [9] the test system is Staphylococcus aureus. The assay can be described thus: Antibacterial activity against Staphylococcus aureus ATCC 25923 by broth microdilution method. The settings on record: Staphylococcus aureus, ATCC 25923; read-out: MIC. In a few lines: as §1
The subject of assay [10] is Staphylococcus aureus. The assay can be described thus: Antibacterial activity against Staphylococcus aureus ATCC 25923 by broth microdilution method in presence of 10% human serum. As to conditions: Staphylococcus aureus, ATCC 25923; read-out: MIC. In a few lines:
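MIC determined by broth microdilution per the CLSI method, with 10% human serum added to the medium.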

Assay [11] has as its system Staphylococcus aureus. The experiment in a line: Antibacterial activity against Staphylococcus aureus oxford by broth microdilution method. As to conditions: Staphylococcus aureus, oxford; read-out: MIC. In a few lines:
as §1

For assay [12], the system named is Streptococcus pneumoniae. The experiment in a line: Antibacterial activity against Streptococcus pneumoniae ATCC 49619 by broth microdilution method. The settings on record: Streptococcus pneumoniae, ATCC 49619; read-out: MIC. In a few lines:
as §1

Assay [13] has as its system Streptococcus pneumoniae. The experiment in a line: Antibacterial activity against Streptococcus pneumoniae Pen9 IV381-221 by broth microdilution method. The settings on record: Streptococcus pneumoniae, Pen9 IV381-221; read-out: MIC. In a few lines: as §1
[14] abbreviates: Enterococcus faecalis, ATCC 29212, read-out: MIC.
The mark [15] stands for this setting: Enterococcus faecium, 1, read-out: MIC.

In brackets after ≈: the same amount, converted by molar mass.

`C[C@@H]1CCCCCCCCC[C@H](OC(=O)CCC(=O)O)C(=O)/C=C/C(=O)O1`: the MIC in [1] was > 32 µg/mL; in [2] (setting [14]) it was 16 µg/mL (≈ 41.8 µM); in [3] (setting [15]) it was 4 µg/mL (≈ 10.5 µM); in assay [4], > 32 µg/mL; in assay [5] it was 16 µg/mL (≈ 41.8 µM); in [6], > 32 µg/mL. Besides, the MIC in assay [7] is 2 µg/mL (≈ 5.23 µM); in assay [8], 2 µg/mL (≈ 5.23 µM); in assay [9] it was 4 µg/mL (≈ 10.5 µM); in assay [10], > 32 µg/mL; in assay [11] it was 2 µg/mL (≈ 5.23 µM); in [12], 16 µg/mL (≈ 41.8 µM). Moreover, the MIC in assay [13] was 8 µg/mL (≈ 20.9 µM).
Take `CC(=O)N(CCOc1ccccc1)C1CC(=O)[C@@H](OC(=O)CCC(=O)OC(C)(C)C)CCCCCCCCC[C@@H](C)OC1=O` (stereo partly specified): the MIC in assay [1], in assay [2] (setting [14]), in assay [3] (setting [15]), in assay [4], in assay [5] and in assay [6] was > 32 µg/mL in each case. The MIC in [7], in [8], in assay [9], in assay [10], in assay [11] and in assay [12] was > 32 µg/mL each time. Further, in assay [13], the MIC is > 32 µg/mL.
For `C[C@@H]1CCCCCCCCC[C@H](OC(=O)CCC(=O)OC(C)(C)C)C(=O)c2[nH]ncc2C(=O)O1`, the MIC in assay [1] was > 64 µg/mL; in assay [2] (setting [14]), > 64 µg/mL; in assay [3] (setting [15]) it was > 64 µg/mL; in assay [4], > 64 µg/mL; in assay [5], 8 µg/mL (≈ 16.7 µM); in [6], > 64 µg/mL. Moreover, the MIC in assay [7], in assay [8], in [9], in [10], in assay [11] and in [12] was > 64 µg/mL in each case. Also, the MIC in [13] was found to be 32 µg/mL (≈ 66.9 µM).
Take `C[C@@H]1CCCCCCCCC[C@H](O)C(=O)/C=C/C(=O)O1`: the MIC in assay [1] is > 32 µg/mL; in assay [2] (setting [14]) it was 2 µg/mL (≈ 7.08 µM); in assay [3] (setting [15]), 8 µg/mL (≈ 28.3 µM); in assay [4], 16 µg/mL (≈ 56.7 µM); in assay [5], 1 µg/mL (≈ 3.54 µM); in [6], > 32 µg/mL. Moreover, the MIC in assay [7] is 1 µg/mL (≈ 3.54 µM); in assay [8] it was 2 µg/mL (≈ 7.08 µM); in assay [9], 2 µg/mL (≈ 7.08 µM); in [10] it was 32 µg/mL; in [11], 1 µg/mL (≈ 3.54 µM); in [12] it was 2 µg/mL (≈ 7.08 µM). Further, the MIC in assay [13] came to 2 µg/mL (≈ 7.08 µM).
For `CO[C@H]1CCCCCCCCC[C@@H](C)OC(=O)/C=C/C1=O`, the MIC is > 64 µg/mL in assay [1]; 2 µg/mL (≈ 6.75 µM) in [2] (setting [14]); 2 µg/mL (≈ 6.75 µM) in assay [3] (setting [15]); 32 µg/mL (≈ 108 µM) in assay [4]; 4 µg/mL (≈ 13.5 µM) in [5]; > 64 µg/mL in [6]. Moreover, the MIC in assay [7] came out at 1 µg/mL (≈ 3.37 µM); in [8], 0.5 µg/mL (≈ 1.69 µM); in assay [9], 1 µg/mL (≈ 3.37 µM); in assay [10] it was 16 µg/mL; in assay [11], 1 µg/mL (≈ 3.37 µM); in assay [12], 2 µg/mL (≈ 6.75 µM). The MIC in assay [13] worked out at 2 µg/mL (≈ 6.75 µM).
Take `CC(=O)O[C@H]1CCCCCCCCC[C@@H](C)OC(=O)/C=C/C1=O`: the MIC in [1] was > 64 µg/mL; in [2] (setting [14]) it was 4 µg/mL (≈ 12.3 µM); in assay [3] (setting [15]) it was 2 µg/mL (≈ 6.16 µM); in assay [4] it was 32 µg/mL (≈ 98.6 µM); in [5], 4 µg/mL (≈ 12.3 µM); in assay [6], > 64 µg/mL. Further, the MIC in [7] came out at 0.5 µg/mL (≈ 1.54 µM); in assay [8] it was 0.5 µg/mL (≈ 1.54 µM); in [9], 1 µg/mL (≈ 3.08 µM); in [10] it was 16 µg/mL; in assay [11], 1 µg/mL (≈ 3.08 µM); in assay [12] it was 2 µg/mL (≈ 6.16 µM). Moreover, in assay [13], the MIC was determined as 4 µg/mL (≈ 12.3 µM).
Turning to `Cc1nc2c([nH]1)CCCCCCCCC[C@@H](C)OC(=O)/C=C/2`, the MIC in [1] was > 64 µg/mL; in assay [2] (setting [14]), 32 µg/mL (≈ 105 µM); in assay [3] (setting [15]), 16 µg/mL (≈ 52.6 µM); in assay [4] it was > 64 µg/mL; in assay [5], 16 µg/mL (≈ 52.6 µM); in assay [6] it was > 64 µg/mL. Besides, the MIC was 32 µg/mL (≈ 105 µM) in assay [7]; 32 µg/mL (≈ 105 µM) in assay [8]; 32 µg/mL (≈ 105 µM) in [9]; > 64 µg/mL in assay [10]; 32 µg/mL (≈ 105 µM) in assay [11]; 16 µg/mL (≈ 52.6 µM) in assay [12]. In addition, the MIC in [13] was determined as 8 µg/mL (≈ 26.3 µM).
Turning to `CO[C@H]1CCCCCCCCC[C@@H](C)OC(=O)CCC1=O`, the MIC in assay [1] was > 64 µg/mL; in assay [2] (setting [14]), > 64 µg/mL; in assay [3] (setting [15]) it was > 64 µg/mL; in assay [4], > 64 µg/mL; in assay [5] it was 64 µg/mL (≈ 214 µM); in assay [6], > 64 µg/mL. The MIC in assay [7], in assay [8], in assay [9], in [10], in assay [11] and in assay [12] was > 64 µg/mL each time. The MIC in assay [13] was > 64 µg/mL.
Regarding `CO[C@H]1CCCCCCCCC[C@@H](C)OC(=O)/C(C)=C/C1=O`, the MIC in assay [1], in assay [2] (setting [14]), in assay [3] (setting [15]), in assay [4], in assay [5] and in assay [6] was > 64 µg/mL in each case. For the same molecule, the MIC in [7], in assay [8], in assay [9], in [10], in [11] and in assay [12] was > 64 µg/mL throughout. The MIC in assay [13] is > 64 µg/mL.
As to `CO[C@H]1CCCCCCCCC[C@@H](C)OC(=O)C(S(=O)(=O)c2ccccc2)CC1=O` (stereo partly specified), the MIC in assay [1] was > 64 µg/mL; in [2] (setting [14]), 4 µg/mL (≈ 9.12 µM); in [3] (setting [15]), 4 µg/mL (≈ 9.12 µM); in assay [4] it was 32 µg/mL (≈ 73 µM); in [5] it was 2 µg/mL (≈ 4.56 µM); in assay [6], > 64 µg/mL. Also, the MIC in assay [7] is 1 µg/mL (≈ 2.28 µM); in [8], 2 µg/mL (≈ 4.56 µM); in [9] it was 1 µg/mL (≈ 2.28 µM); in [10], 32 µg/mL; in assay [11] it was 1 µg/mL (≈ 2.28 µM); in assay [12] it was 4 µg/mL (≈ 9.12 µM). Also, the MIC in [13] amounted to 2 µg/mL (≈ 4.56 µM).
In the case of `CO[C@H]1CCCCCCCCC[C@@H](C)OC(=O)C2CC2C1=O` (mixture of isomers), the MIC in assay [1], in assay [2] (setting [14]), in [3] (setting [15]), in assay [4], in [5] and in [6] was > 64 µg/mL throughout. For the same molecule, the MIC in [7], in assay [8], in assay [9], in assay [10], in assay [11] and in assay [12] was > 64 µg/mL throughout. In addition, in assay [13], the MIC was > 64 µg/mL.
With `COC1CCCCCCCCC[C@@H](C)NC(=O)/C=C/C1=O` (single isomer, unassigned; diastereomer 1), the MIC in assay [1] was > 64 µg/mL; in assay [2], 2 µg/mL (≈ 6.77 µM); in assay [3] it was 0.5 µg/mL (≈ 1.69 µM); in assay [4], 2 µg/mL (≈ 6.77 µM); in assay [5] it was 0.25 µg/mL (≈ 0.846 µM); in assay [6], > 64 µg/mL. Moreover, the MIC in assay [7] was 1 µg/mL (≈ 3.38 µM); in assay [8] it was 1 µg/mL (≈ 3.38 µM); in assay [9] it was 1 µg/mL (≈ 3.38 µM); in assay [10] it was 8 µg/mL; in [11], 1 µg/mL (≈ 3.38 µM); in [12] it was 2 µg/mL (≈ 6.77 µM). The MIC in assay [13] amounted to 8 µg/mL (≈ 27.1 µM).
